Test system: HT-29 cells (human colon adenocarcinoma)
Assay: In vitro antiproliferative assay
Type: cell-based
Conditions: HT-29, 72 h exposure, SRB

Compound | IC50 ± SD
N.N.[Cl][Pt][Cl] [cis-platin, reference compound] | 3.63 ± 0.715 µg/mL

Same assay, conditions: Homo sapiens, HT-29, 72 h, read-out: IC50 ± SD

Compound | IC50
CC(=O)c1ccc([N+]2=NN(CCCl)CC2)cc1.[Cl-] [2a, 3-(4-Acetylphenyl)-1-(2-chloroethyl)-4,5-dihydro-1H-1,2,3-triazol-3-ium chloride] | 49.3 ± 17.4 µg/mL
CCOC(=O)c1ccc([N+]2=NN(CCCl)CC2)cc1.[Cl-] [2f, 1-(2-Chloroethyl)-3-(4-(ethoxycarbonyl)phenyl)-4,5-dihydro-1H-1,2,3-triazol-3-ium chloride] | 5.59 ± 0.632 µg/mL
ClCCN1CC[N+](c2ccc(Cl)cc2)=N1.[Cl-] [2e, 1-(2-Chloroethyl)-3-(4-chlorophenyl)-4,5-dihydro-1H-1,2,3-triazol-3-ium chloride] | 31.9 ± 8.14 µg/mL

Test system: MCF-7 cells (human breast carcinoma)
Assay: In vitro antiproliferative assay
Type: cell-based
Conditions: Homo sapiens, MCF7, 72 h, read-out: IC50 ± SD

Compound | IC50
CC(=O)c1ccc([N+]2=NN(CCCl)CC2)cc1.[Cl-] [2a, 3-(4-Acetylphenyl)-1-(2-chloroethyl)-4,5-dihydro-1H-1,2,3-triazol-3-ium chloride] | 45.1 ± 1.65 µg/mL
CCOC(=O)c1ccc([N+]2=NN(CCCl)CC2)cc1.[Cl-] [2f, 1-(2-Chloroethyl)-3-(4-(ethoxycarbonyl)phenyl)-4,5-dihydro-1H-1,2,3-triazol-3-ium chloride] | 20.9 ± 2.19 µg/mL
ClCCN1CC[N+](c2ccc(Cl)cc2)=N1.[Cl-] [2e, 1-(2-Chloroethyl)-3-(4-chlorophenyl)-4,5-dihydro-1H-1,2,3-triazol-3-ium chloride] | 15.1 ± 2.77 µg/mL

Same assay, conditions: MCF-7, 72 h exposure, SRB

Compound | IC50 ± SD
N.N.[Cl][Pt][Cl] [cis-platin, reference compound] | 1.73 ± 0.443 µg/mL

Test system: human cancer cell lines (MV-4-11, MCF-7, JURKAT, HT-29, Hep-G2, HeLa, Du-145, DAUDI)
Assay: In vitro antiproliferative assay, summary over several cancer cell lines
Type: cell-based
Conditions: read-out: IC50 values in relation to other cell lines

Compound | IC50
ClCCN1CC[N+](c2ccc(Cl)cc2)=N1.[Cl-] [2e, 1-(2-Chloroethyl)-3-(4-chlorophenyl)-4,5-dihydro-1H-1,2,3-triazol-3-ium chloride] | 12.5 to 36.4 µg/mL

Test system: DAUDI cells (Burkitt lymphoma)
Assay: In vitro antiproliferative assay
Type: cell-based, human
Conditions: DAUDI, 72 h exposure, MTT

Compound | IC50 ± SD
N.N.[Cl][Pt][Cl] [cis-platin, reference compound] | 1.07 ± 0.208 µg/mL

Same assay, conditions: Homo sapiens, Daudi, 72 h, read-out: IC50 ± SD

Compound | IC50
CCOC(=O)c1ccc([N+]2=NN(CCCl)CC2)cc1.[Cl-] [2f, 1-(2-Chloroethyl)-3-(4-(ethoxycarbonyl)phenyl)-4,5-dihydro-1H-1,2,3-triazol-3-ium chloride] | 61.9 ± 24.8 µg/mL
ClCCN1CC[N+](c2ccc(Cl)cc2)=N1.[Cl-] [2e, 1-(2-Chloroethyl)-3-(4-chlorophenyl)-4,5-dihydro-1H-1,2,3-triazol-3-ium chloride] | 13.6 ± 3.66 µg/mL

Test system: MCF-10A normal human mammary gland epithelial cells
Assay: cells
Type: cell-based
Conditions: Homo sapiens, MCF-10A, 72 h, read-out: IC50 ± SD

Compound | IC50
CC(=O)c1ccc([N+]2=NN(CCCl)CC2)cc1.[Cl-] [2a, 3-(4-Acetylphenyl)-1-(2-chloroethyl)-4,5-dihydro-1H-1,2,3-triazol-3-ium chloride] | 80 ± 8.43 µg/mL
CCOC(=O)c1ccc([N+]2=NN(CCCl)CC2)cc1.[Cl-] [2f, 1-(2-Chloroethyl)-3-(4-(ethoxycarbonyl)phenyl)-4,5-dihydro-1H-1,2,3-triazol-3-ium chloride] | 42 ± 17.3 µg/mL
ClCCN1CC[N+](c2ccc(Cl)cc2)=N1.[Cl-] [2e, 1-(2-Chloroethyl)-3-(4-chlorophenyl)-4,5-dihydro-1H-1,2,3-triazol-3-ium chloride] | 49.3 ± 15.5 µg/mL

Same assay, conditions: MCF-10A normal cells, 72 h exposure, SRB

Compound | IC50 ± SD
N.N.[Cl][Pt][Cl] [cis-platin, reference compound] | 4.65 ± 1.171 µg/mL

Same assay, conditions: MCF-10A vs MCF-7, JURKAT, HT-29, Hep-G2, HeLa, Du-145, DAUDI

Compound | cytotoxic activity against MCF-10A, times lower than against cancer cell lines
ClCCN1CC[N+](c2ccc(Cl)cc2)=N1.[Cl-] [2e, 1-(2-Chloroethyl)-3-(4-chlorophenyl)-4,5-dihydro-1H-1,2,3-triazol-3-ium chloride] | 1–5 times

Same assay, conditions: MCF-10A vs MV4-11 (cancer cell lines)

Compound | cytotoxic activity against MCF-10A, times lower than against cancer cells
CCOC(=O)c1ccc([N+]2=NN(CCCl)CC2)cc1.[Cl-] [2f, 1-(2-Chloroethyl)-3-(4-(ethoxycarbonyl)phenyl)-4,5-dihydro-1H-1,2,3-triazol-3-ium chloride] | 6–11 times
ClCCN1CC[N+](c2ccc(Cl)cc2)=N1.[Cl-] [2e, 1-(2-Chloroethyl)-3-(4-chlorophenyl)-4,5-dihydro-1H-1,2,3-triazol-3-ium chloride] | 6–11 times

Test system: MV-4-11 cells (biphenotypic B myelomonocytic leukemia)
Assay: In vitro antiproliferative assay
Type: cell-based, human
Conditions: Homo sapiens, MV4-11, 72 h, read-out: IC50 ± SD

Compound | IC50
CC(=O)c1ccc([N+]2=NN(CCCl)CC2)cc1.[Cl-] [2a, 3-(4-Acetylphenyl)-1-(2-chloroethyl)-4,5-dihydro-1H-1,2,3-triazol-3-ium chloride] | 13.4 ± 5.94 µg/mL
CCOC(=O)c1ccc([N+]2=NN(CCCl)CC2)cc1.[Cl-] [2f, 1-(2-Chloroethyl)-3-(4-(ethoxycarbonyl)phenyl)-4,5-dihydro-1H-1,2,3-triazol-3-ium chloride] | 6.16 ± 1.76 µg/mL
ClCCN1CC[N+](c2ccc(Cl)cc2)=N1.[Cl-] [2e, 1-(2-Chloroethyl)-3-(4-chlorophenyl)-4,5-dihydro-1H-1,2,3-triazol-3-ium chloride] | 7.69 ± 3.17 µg/mL

Same assay, conditions: MV-4-11, 72 h exposure, MTT

Compound | IC50 ± SD
N.N.[Cl][Pt][Cl] [cis-platin, reference compound] | 0.76 ± 0.184 µg/mL

Test system: Du-145 cells (human prostate carcinoma)
Assay: In vitro antiproliferative assay
Type: cell-based
Conditions: Du-145, 72 h exposure, SRB

Compound | IC50 ± SD
N.N.[Cl][Pt][Cl] [cis-platin, reference compound] | 0.59 ± 0.086 µg/mL

Same assay, conditions: Homo sapiens, DU-145, 72 h, read-out: IC50 ± SD

Compound | IC50
CC(=O)c1ccc([N+]2=NN(CCCl)CC2)cc1.[Cl-] [2a, 3-(4-Acetylphenyl)-1-(2-chloroethyl)-4,5-dihydro-1H-1,2,3-triazol-3-ium chloride] | 89 ± 9.31 µg/mL
CCOC(=O)c1ccc([N+]2=NN(CCCl)CC2)cc1.[Cl-] [2f, 1-(2-Chloroethyl)-3-(4-(ethoxycarbonyl)phenyl)-4,5-dihydro-1H-1,2,3-triazol-3-ium chloride] | 22.8 ± 10.1 µg/mL
ClCCN1CC[N+](c2ccc(Cl)cc2)=N1.[Cl-] [2e, 1-(2-Chloroethyl)-3-(4-chlorophenyl)-4,5-dihydro-1H-1,2,3-triazol-3-ium chloride] | 30.1 ± 10.2 µg/mL

Test system: not listed separately
Assay: Determination of lipophilicity by RP UPLC
Type: physicochemical
Conditions: not given
How it was run: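 Kinetex C18 column (150 × 4.6 mm, 2.6 µm) on a UPLC with UV detection at 254 nm. Test compound was dissolved in methanol at 10 µg/ml. Isocratic methanol fractions ran at 0.5 ml/min and 25 °C. Dead time was taken from uracil. log k was regressed linearly on methanol fraction Φ (Soczewiński–Wachtmeister), giving log kw as the intercept and S as the slope.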

Compound | Φ0 lipophilicity parameter (−log kw/S)
CC(=O)c1ccc([N+]2=NN(CCCl)CC2)cc1.[Cl-] [2a, 3-(4-Acetylphenyl)-1-(2-chloroethyl)-4,5-dihydro-1H-1,2,3-triazol-3-ium chloride] | 1.958
CCOC(=O)c1ccc([N+]2=NN(CCCl)CC2)cc1.[Cl-] [2f, 1-(2-Chloroethyl)-3-(4-(ethoxycarbonyl)phenyl)-4,5-dihydro-1H-1,2,3-triazol-3-ium chloride] | 1.301
ClCCN1CC[N+](c2ccc(Cl)cc2)=N1.[Cl-] [2e, 1-(2-Chloroethyl)-3-(4-chlorophenyl)-4,5-dihydro-1H-1,2,3-triazol-3-ium chloride] | 1.196

Same assay, conditions: Kinetex C18, methanol 0.65-0.95 v/v, 25 °C

Compound | log kw (capacity factor of the analyte in pure water)
ClCCN1CC[N+](c2ccc(Cl)cc2)=N1.[Cl-] [2e, 1-(2-Chloroethyl)-3-(4-chlorophenyl)-4,5-dihydro-1H-1,2,3-triazol-3-ium chloride] | −3.503

Same assay, conditions: log k = log kw + SΦ

Compound | -S (slope of the regression curve)
CC(=O)c1ccc([N+]2=NN(CCCl)CC2)cc1.[Cl-] [2a, 3-(4-Acetylphenyl)-1-(2-chloroethyl)-4,5-dihydro-1H-1,2,3-triazol-3-ium chloride] | 0.755
CCOC(=O)c1ccc([N+]2=NN(CCCl)CC2)cc1.[Cl-] [2f, 1-(2-Chloroethyl)-3-(4-(ethoxycarbonyl)phenyl)-4,5-dihydro-1H-1,2,3-triazol-3-ium chloride] | 2.259
ClCCN1CC[N+](c2ccc(Cl)cc2)=N1.[Cl-] [2e, 1-(2-Chloroethyl)-3-(4-chlorophenyl)-4,5-dihydro-1H-1,2,3-triazol-3-ium chloride] | 2.928

Test system: JURKAT cells (human leukemic T-cell lymphoblast)
Assay: In vitro antiproliferative assay
Type: cell-based
Conditions: Homo sapiens, Jurkat, 72 h, read-out: IC50 ± SD

Compound | IC50
CC(=O)c1ccc([N+]2=NN(CCCl)CC2)cc1.[Cl-] [2a, 3-(4-Acetylphenyl)-1-(2-chloroethyl)-4,5-dihydro-1H-1,2,3-triazol-3-ium chloride] | 66.2 ± 13.4 µg/mL
CCOC(=O)c1ccc([N+]2=NN(CCCl)CC2)cc1.[Cl-] [2f, 1-(2-Chloroethyl)-3-(4-(ethoxycarbonyl)phenyl)-4,5-dihydro-1H-1,2,3-triazol-3-ium chloride] | 36 ± 7.11 µg/mL
ClCCN1CC[N+](c2ccc(Cl)cc2)=N1.[Cl-] [2e, 1-(2-Chloroethyl)-3-(4-chlorophenyl)-4,5-dihydro-1H-1,2,3-triazol-3-ium chloride] | 13.6 ± 3 µg/mL

Same assay, conditions: JURKAT, 72 h exposure, MTT

Compound | IC50 ± SD
N.N.[Cl][Pt][Cl] [cis-platin, reference compound] | 0.24 ± 0.056 µg/mL

Test system: HeLa cells (human cervical carcinoma)
Assay: In vitro antiproliferative assay
Type: cell-based
Conditions: 72 h exposure, SRB

Compound | IC50 ± SD
N.N.[Cl][Pt][Cl] [cis-platin, reference compound] | 0.37 ± 0.137 µg/mL

Same assay, conditions: Homo sapiens, 72 h, read-out: IC50 ± SD

Compound | IC50
CC(=O)c1ccc([N+]2=NN(CCCl)CC2)cc1.[Cl-] [2a, 3-(4-Acetylphenyl)-1-(2-chloroethyl)-4,5-dihydro-1H-1,2,3-triazol-3-ium chloride] | 39.4 ± 9.77 µg/mL
CCOC(=O)c1ccc([N+]2=NN(CCCl)CC2)cc1.[Cl-] [2f, 1-(2-Chloroethyl)-3-(4-(ethoxycarbonyl)phenyl)-4,5-dihydro-1H-1,2,3-triazol-3-ium chloride] | 23.5 ± 3.32 µg/mL
ClCCN1CC[N+](c2ccc(Cl)cc2)=N1.[Cl-] [2e, 1-(2-Chloroethyl)-3-(4-chlorophenyl)-4,5-dihydro-1H-1,2,3-triazol-3-ium chloride] | 12.5 ± 2.23 µg/mL

Test system: Hep-G2 cells (human hepatocellular carcinoma)
Assay: In vitro antiproliferative assay
Type: cell-based
Conditions: Hep-G2, 72 h exposure, SRB

Compound | IC50 ± SD
N.N.[Cl][Pt][Cl] [cis-platin, reference compound] | 0.68 ± 0.147 µg/mL

Same assay, conditions: Homo sapiens, HepG2, 72 h, read-out: IC50 ± SD

Compound | IC50
CC(=O)c1ccc([N+]2=NN(CCCl)CC2)cc1.[Cl-] [2a, 3-(4-Acetylphenyl)-1-(2-chloroethyl)-4,5-dihydro-1H-1,2,3-triazol-3-ium chloride] | 38.5 ± 12.3 µg/mL
CCOC(=O)c1ccc([N+]2=NN(CCCl)CC2)cc1.[Cl-] [2f, 1-(2-Chloroethyl)-3-(4-(ethoxycarbonyl)phenyl)-4,5-dihydro-1H-1,2,3-triazol-3-ium chloride] | 27.8 ± 10.1 µg/mL
ClCCN1CC[N+](c2ccc(Cl)cc2)=N1.[Cl-] [2e, 1-(2-Chloroethyl)-3-(4-chlorophenyl)-4,5-dihydro-1H-1,2,3-triazol-3-ium chloride] | 14.9 ± 4.66 µg/mL
